# Compound activity deposited in PubChem BioAssay by The Scripps Research Institute Molecular Screening Center.
# Hits are enriched below; roughly 0.99% of the tested compounds scored in any of these assays.
# LYPLA1 inh = counter-screen for PME1 inhibitors: inhibitors of human LYPLA1; AID 2174; actives 0.16% (n = 320,000); inhibition, % at 5.9 µM; recombinant LYPLA1, FP-Rh probe fluorescence polarization;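 active = inhibition above the mean of all tested compounds plus 3 SD, set per campaign, cut at about 14% in these data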;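 also: inhibitors block serine hydrolase probe labeling of LYPLA1 so polarization falls; 0% = enzyme with DMSO and 100% = wells lacking LYPLA1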
# Target sequence (O75608 whole entry, looked up): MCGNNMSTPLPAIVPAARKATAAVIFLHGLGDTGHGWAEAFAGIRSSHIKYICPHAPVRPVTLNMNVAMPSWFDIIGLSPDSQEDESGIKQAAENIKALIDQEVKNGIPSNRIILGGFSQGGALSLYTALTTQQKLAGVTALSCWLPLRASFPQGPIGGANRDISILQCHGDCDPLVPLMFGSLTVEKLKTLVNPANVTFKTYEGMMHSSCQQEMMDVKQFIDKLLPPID
# PME-1 inh = PME-1 (human) inhibition; actives 0.53% (n = 320,000); recombinant PME-1, FP-Rh probe fluorescence polarization; AID 2130; inhibition, % at 5.9 µM; Q9Y570;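 active = inhibition above the campaign mean of all compounds plus 3 SD, cut at about 26% in these data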;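 also: competitive labeling of PME-1 active site by serine hydrolase directed probe; 0% = PME-1 with DMSO and 100% = wells lacking PME-1 enzyme; inhibitors block probe labeling so polarization falls and inhibition rises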
# LYPLA2 counter = counter-screen for PME1 inhibitors: inhibitors of human LYPLA2. O95372. actives 0.38% (n = 320,000). AID 2177. inhibition, % at 5.9 µM. recombinant LYPLA2, FP-Rh probe fluorescence polarization;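 active = inhibition above the screen-wide mean plus 3 SD, limit set per campaign, cut at about 26% in these data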;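 also: 0% = LYPLA2 with DMSO and 100% = wells lacking LYPLA2 enzyme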
# Target sequence (O95372 whole entry, looked up): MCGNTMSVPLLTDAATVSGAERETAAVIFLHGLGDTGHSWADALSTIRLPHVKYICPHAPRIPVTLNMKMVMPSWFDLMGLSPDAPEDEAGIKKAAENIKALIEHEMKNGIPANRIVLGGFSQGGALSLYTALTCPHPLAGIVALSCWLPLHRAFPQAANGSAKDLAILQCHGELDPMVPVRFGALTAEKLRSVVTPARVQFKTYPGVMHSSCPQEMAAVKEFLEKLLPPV
# Fam108B inh = Fam108B inhibition, counter-screen for RBBP9 inhibitors | inhibition, % at 9.51 µM | actives 0.33% (n = 300,000) | recombinant Fam108B, FP-Rh probe fluorescence polarization;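 active = inhibition above the screen mean inhibition plus 3 SD, computed separately per campaign, cut at about 18% in these data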;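 also: inhibitors lower polarization as less probe binds the enzyme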
# RBBP9 inh = human RBBP9 hydrolase inhibition; O75884; AID 1515; inhibition, % at 7.94 µM; recombinant RBBP9, FP-Rh probe fluorescence polarization; actives 0.2% (n = 220,000);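 active = inhibition above the campaign mean of all tested compounds plus 3 SD, cut at about 14% in these data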;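 also: plate controls were DMSO wells with RBBP9 for no effect and wells lacking RBBP9 protein for full effect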
# Target sequence (O75884 whole entry, looked up): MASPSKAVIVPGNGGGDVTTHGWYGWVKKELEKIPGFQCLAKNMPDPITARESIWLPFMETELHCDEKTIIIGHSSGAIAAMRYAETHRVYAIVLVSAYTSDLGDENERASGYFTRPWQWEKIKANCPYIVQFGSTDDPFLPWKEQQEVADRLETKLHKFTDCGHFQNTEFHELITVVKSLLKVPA
#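 Controls: DMSO-treated enzyme wells and wells lacking RBBP9 | Material: RBBP9 protein | Technique: Fluorescence polarization | Replication: Single well per compound, no replicates | Buffer or medium: Tris-NaCl-Pluronic buffer, pH 8.0 | Timing: 30 min compound preincubation, 45 min probe labeling, 25 °C | Read-out basis: Percent inhibition from mP, scaled between DMSO and no-protein wells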
# LYPLA2 confirm = counter-screen for PME1 inhibitors: confirmation of human LYPLA2 inhibitors | actives 72% (n = 1,100) | recombinant LYPLA2, FP-Rh probe fluorescence polarization | shares compounds with LYPLA2 counter | inhibition, % at 5.9 µM | AID 2232;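 active = mean inhibition across replicates above the hit cutoff set in the primary screen, cut at about 26% in these data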;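 also: blocked labeling of the enzyme by serine hydrolase FP-Rh probe lowers polarization; 0% = enzyme with DMSO and 100% = wells lacking LYPLA2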
# LYPLA2 gel ABPP = LYPLA2 (human) inhibition, late stage results; shares compounds with LYPLA2 counter; rhLYPLA2 in mouse brain proteome, gel ABPP FP-Rh; inhibition, % at 20 µM; actives 30% (n = 150);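 active = inhibition of LYPLA2 enzyme probe labeling above about 50%, limit read from the data; inactive = inhibition below that limit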;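 also: loss of FP-Rh probe labeling of the LYPLA2 gel band measured as band density; 0% = DMSO only control band and 100% = blank gel background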
# The depositor's hits bear a star; x = no result shown.
SMILES,LYPLA1 inh,PME-1 inh,LYPLA2 counter,Fam108B inh,RBBP9 inh,LYPLA2 confirm,others
Cn1cc(C(=O)N/N=C/c2c(O)ccc3ccccc23)ccc1=O,-2,13,4,16,11,x,
COc1ccc(N2CCN(C(=O)c3ccc(Cn4c(=S)[nH]c5ccc(N6CCOCC6)cc5c4=O)cc3)CC2)cc1,4,3,75*,13,-6,72*,LYPLA2 gel ABPP=33
Cc1ccccc1C(=O)NNC(=O)CSc1nnc(-c2ccncc2)n1-c1ccccc1,1,-6,5,5,-13,x,
COc1ccccc1C(=O)NC(=S)Nc1ccc(N2CCN(C(=O)c3ccco3)CC2)cc1,2,5,27*,1,x,26,
COc1cc(OC)c2ccc(=O)oc2c1C(CC(=O)N1CCOCC1)c1ccc(N(C)C)cc1 (stereo not drawn),-4,-7,-9,2,x,x,
CC(C)(C)C(=O)Nc1nnc(COc2ccc(Cl)cc2)s1,-2,-1,-2,-1,-3,x,
CCCCCCC1CCC(C(=O)Nn2c(C)nc3ccccc3c2=O)CC1 (stereo not drawn),1,0,46*,-4,-11,37*,
CCc1ccc(C(=O)N2CCC(c3nc4ccccc4s3)CC2)cc1,0,2,49*,-1,-2,39*,
Cc1cc(C)nc(NC(=O)C2c3ccccc3Oc3ccccc32)n1,-3,-5,-1,-3,-10,x,
COc1cccc(-c2cc(C(=O)Nc3c(C)nn(Cc4ccccc4C)c3C)no2)c1,6,-3,45*,-1,-11,48*,
CCOc1cccc(Nc2ccc([N+](=O)[O-])cn2)c1,4,0,28*,3,x,21,
CC(=O)c1ccc(CCCCCCCCCC(=O)O)s1,3,-3,59*,0,-6,57*,LYPLA2 gel ABPP=18
Cc1cc(C(=O)COc2ccccc2C(N)=O)c(C)n1C,3,1,7,-4,5,x,
CC(C)N(CCNC(=O)c1oc(=O)c2ccccc2c1-c1ccccc1)Cc1ccco1,-1,2,1,-1,-7,x,
CNC(=S)Nc1cccc([N+](=O)[O-])c1,-2,-3,-2,-5,-2,x,
CN(C)S(=O)(=O)c1cccc(NC(=S)N/N=C/c2cccc(O)c2)c1,-7,17,1,1,-3,x,
CCN(CC)CCSc1nnc2c3ccccc3n(Cc3ccccc3)c2n1,1,5,2,-3,-1,x,
Cc1cc(NC(=O)COC(=O)c2c(C)noc2C)ccc1Br,2,-6,49*,-4,-4,53*,
O=C1C=C(O)c2cccc(O)c2C1=O,0,14,9,3,x,x,
CCOc1ccc(N2C(=O)CC(N3CCN(c4ccc(C(=O)c5ccncc5)cc4)CC3)C2=O)cc1 (stereo not drawn),5,-4,29*,4,-5,20,
Cc1ccc2c(c1)N(C(=O)CCC(=O)NCCCN1CCOCC1)CC(C)O2 (stereo not drawn),2,0,1,-2,x,x,
COc1ccc(N2CCN(C(=O)C3CCN(S(=O)(=O)c4cccs4)CC3)CC2)cc1,0,22,43*,0,-4,52*,LYPLA2 gel ABPP=37
O=C(c1ccc(Cn2c(=O)[nH]c3ccccc3c2=O)cc1)N1CCN(c2ccc(F)cc2)CC1,12,-4,42*,0,-15,35*,
Cn1nccc1C(=O)N1CCCC(N2CCN(c3cccc(C(F)(F)F)c3)CC2)C1 (stereo not drawn),4,3,54*,0,x,52*,LYPLA2 gel ABPP=37
Cc1cccc(NC(=O)Cn2c([N+](=O)[O-])cnc2C)c1C,7,3,31*,-5,-2,32*,
SMILES,LYPLA1 inh,PME-1 inh,LYPLA2 counter,Fam108B inh,RBBP9 inh,LYPLA2 confirm,others
O=[N+]([O-])c1ccc(N2CCN(c3ccc([N+](=O)[O-])cc3CO)CC2)c(CO)c1,4,-1,27*,-2,x,30*,
O=C(Nc1ccc(N2CCN(C(=O)c3ccco3)CC2)c(Cl)c1)c1c(F)c(F)c(F)c(F)c1F,1,-4,62*,-9,-5,64*,LYPLA2 gel ABPP=50*
Cc1cc(C)c(S(=O)(=O)N2CCCCC2CCNC(=O)C(=O)NCCN2CCOCC2)c(C)c1 (stereo not drawn),1,3,2,2,x,x,
Cc1cccc(N2CCN(C(=O)CN3C(=O)C4CC=CCC4C3=O)CC2)c1C (stereo not drawn),0,-3,-4,4,-6,x,
CCN(CC(=O)Nc1ccc(NC(C)=O)cc1)C(=O)c1cc(S(=O)(=O)N2CCCCCC2)ccc1OC,0,-1,-4,-2,x,x,
COc1ccc(N2C(=O)CC(N3CCN(c4ccc(C(=O)c5cccnc5)cc4)CC3)C2=O)cc1 (stereo not drawn),6,-4,23,0,-4,x,
CCOC(=O)c1cc2occc2n1CC(=O)N1CCCc2ccccc21,2,4,4,0,8,x,
CCN1CCc2c(sc(NC(=O)c3ccc(C(=O)c4ccccc4)cc3)c2C(N)=O)C1,-2,1,26*,1,x,25,
Cc1cc(C)c(C(=O)N2CCCC(N3CCN(c4cccc(C(F)(F)F)c4)CC3)C2)o1 (stereo not drawn),10,-4,52*,2,x,50*,LYPLA2 gel ABPP=31
Oc1[nH]c2ccccc2c1N=Nc1nc(Nc2ccccc2)nc(N2CCOCC2)n1,-5,-3,-9,-32,-5,x,
Cc1ccc(C(=O)COC(=O)c2ccc3c(c2)C(=O)N(c2cccc4ncccc24)C3=O)cc1C,-3,-12,30*,-4,10,36*,
Cc1ccc(Nc2c([N+](=O)[O-])cc(C(=O)N3CC(=O)Nc4ccccc43)cc2[N+](=O)[O-])c(C)c1,0,14,27*,7,0,28*,
Cc1cc(CCCCCCCCc2cc(C)cc(=O)o2)oc(=O)c1,14,-4,37*,2,0,45*,
CN(C)C(=O)N1CCC(C(=O)N2CCCC(C(=O)c3ccc(C(C)(C)C)cc3)C2)CC1 (stereo not drawn),4,3,34*,2,-7,34*,
CC(OC(=O)CNC(=O)c1ccc(F)cc1)C(=O)Nc1ccc(S(=O)(=O)N2CCOCC2)cc1 (stereo not drawn),0,-1,7,x,x,x,
Cn1nc([N+](=O)[O-])c(C(C#N)c2ccccn2)c(Cl)c1=O (stereo not drawn),2,8,0,7,9,x,
Cc1ncc([N+](=O)[O-])n1CC(=O)Nc1ccc2c(c1)OCO2,-2,-2,26*,-6,-17,25,
c1ccc(-c2cc3ccccc3[nH]2)cc1,-2,5,2,3,x,x,
Cc1ccccc1C(=O)N1CCN(c2ccc(NC(=S)NC(=O)c3ccco3)cc2)CC1,-3,-2,8,3,x,x,
O=C(Nc1cccnc1)c1ccc2c(c1)C(=O)N(Cc1cccnc1)C2=O,-1,2,2,3,-6,x,
O=[N+]([O-])c1ccc(Oc2cccc(Br)c2)c2ccncc12,11,10,81*,6,4,79*,LYPLA2 gel ABPP=57*
O=C(Nc1ccc(Nc2ccncc2)cc1)c1ccc(Nc2ccnc3ccc([N+](=O)[O-])cc23)cc1[N+](=O)[O-],6,6,27*,8,0,6,
